Assay results as given in ChEMBL document CHEMBL1122134, “Antimalarials. 14. 5-(aryloxy)-4-methylprimaquine analogues. A highly effective series of blood and tissue schizonticidal agents” (1982).

How the values were obtained:
[1] = Molar primaquine Index value of compound was determined; assay type: functional
Mus musculus [2] = assay: Number of cures out of five mice (Mus musculus) infected with Plasmodium berghei at 5 mg/kg(X 1) subcutaneous administration
Mus musculus [3] = assay: Number of cures out of five mice (Mus musculus) infected with Plasmodium berghei at 80 mg/kg(X 1) subcutaneous administration
Plasmodium cynomolgi [4] = assay: Cures in sporozoite-induced Plasmodium cynomolgi infected Rhesus monkeys (Macaca mulatta) at 1 mg/kg/day (x 7) peroral dose; n=3; assay type: functional; details: route oral
Mus musculus [5] = assay: Number of cures out of five mice (Mus musculus) infected with Plasmodium berghei at 160 mg/kg(X 1) subcutaneous administration
Plasmodium cynomolgi [6] = assay: Cures in sporozoite-induced Plasmodium cynomolgi infected Rhesus monkeys (Macaca mulatta) on 0.316 mg/kg/day peroral dose after 7 days, n=2; assay type: functional; details: route oral
Mus musculus [7] = assay: Number of cures out of five mice (Mus musculus) infected with Plasmodium berghei at 40 mg/kg(X 1) subcutaneous administration
Plasmodium cynomolgi [8] = assay: Cures in sporozoite-induced Plasmodium cynomolgi infected Rhesus monkeys (Macaca mulatta) on 0.1 mg/kg/day peroral dose after 7 days, n=3; assay type: functional; details: route oral
Mus musculus [9] = assay: Number of cures out of five mice (Mus musculus) infected with Plasmodium berghei at 20 mg/kg(X 1) subcutaneous administration
Mus musculus [10] = assay: Number of cures out of five mice (Mus musculus) infected with Plasmodium berghei at 320 mg/kg(X 1) subcutaneous administration
Mus musculus [11] = assay: Number of cures out of five mice (Mus musculus) infected with Plasmodium berghei at 10 mg/kg(X 1) subcutaneous administration
Mus musculus [12] = assay: Number of cures out of five mice (Mus musculus) infected with Plasmodium berghei at 640 mg/kg(X 1) subcutaneous administration
Plasmodium cynomolgi [13] = assay: Cures in sporozoite-induced Plasmodium cynomolgi infected Rhesus monkeys (Macaca mulatta) on 7 mg/kg/day peroral dose after 1 day; assay type: functional; details: route oral
How it was run: (§1)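 Single oral dose (×1) in P. cynomolgi-infected rhesus monkeys, given alone or with chloroquine phosphate at 5 mg/kg of salt (×7). Drug was given in salt form but dose calculated as free base. Each animal scored as cure (C), suppressive failure (SF, blood not cleared) or relapse (R, tissues not cleared).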

Plasmodium cynomolgi [14] = assay: Cures in sporozoite-induced Plasmodium cynomolgi infected Rhesus monkeys (Macaca mulatta) on peroral 14 mg/kg/day (x 1) dose; assay type: functional; details: route oral; how it was run: as §1
Mus musculus [15] = assay: Mean survival time of mice (Mus musculus) infected with Plasmodium berghei at 5 mg/kg(X 1)subcutaneous administration
Plasmodium cynomolgi [16] = assay: Suppressive failures in sporozoite-induced Plasmodium cynomolgi infected Rhesus monkeys (Macaca mulatta) on 0.875 mg/kg/day peroral dose after 1 day; assay type: functional; details: route oral; how it was run: as §1
Plasmodium cynomolgi [17] = assay: Relapses in sporozoite-induced Plasmodium cynomolgi infected Rhesus monkeys (Macaca mulatta) on 0.875 mg/kg/day peroral dose after 1 day; assay type: functional; details: route oral; how it was run: as §1
Plasmodium cynomolgi [18] = assay: Cures in sporozoite-induced Plasmodium cynomolgi infected Rhesus monkeys (Macaca mulatta) on 1 mg/kg/day peroral dose after 7 days, n=2; assay type: functional; details: route oral
Plasmodium cynomolgi [19] = assay: Cures in sporozoite-induced Plasmodium cynomolgi infected Rhesus monkeys (Macaca mulatta) on 0.1 mg/kg/day peroral dose after 7 days, n=2; assay type: functional; details: route oral
Mus musculus [20] = assay: Number of mice (Mus musculus) found toxic when infected with Plasmodium berghei at 640 mg/kg(X 1) subcutaneous administration
Plasmodium cynomolgi [21] = assay: Suppressive failures in sporozoite-induced Plasmodium cynomolgi infected Rhesus monkeys (Macaca mulatta) on 1.75 mg/kg/day peroral dose after 1 day; assay type: functional; details: route oral; how it was run: as §1
Plasmodium cynomolgi [22] = assay: Relapses in sporozoite-induced Plasmodium cynomolgi infected Rhesus monkeys (Macaca mulatta) on 0.4375 mg/kg/day peroral dose after 1 day; assay type: functional; details: route oral; how it was run: as §1
Plasmodium cynomolgi [23] = assay: Suppressive failures in sporozoite-induced Plasmodium cynomolgi infected Rhesus monkeys (Macaca mulatta) on 3.5 mg/kg/day peroral dose after 1 day; assay type: functional; details: route oral; how it was run: as §1
Plasmodium cynomolgi [24] = assay: Cures in sporozoite-induced Plasmodium cynomolgi infected Rhesus monkeys (Macaca mulatta) on 3.5 mg/kg/day peroral dose after 1 day; assay type: functional; details: route oral; how it was run: as §1
Mus musculus [25] = assay: Suppressive antimalarial activity against Plasmodium berghei in Rane mice (Mus musculus) test (five mice (Mus musculus)) at a dose of 160 mg/kg (X 1); assay type: functional
How it was run: (§2)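 Mice infected with Plasmodium berghei; five mice per dose. A single subcutaneous dose (mg/kg, ×1) was given 72 h after infection. Activity was scored as the increase in mean survival time over infected controls, with an increase of at least 100% counted as active. Cures are mice surviving at 60 days postinfection. Deaths attributed to the drug were scored as toxic.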

Plasmodium cynomolgi [26] = assay: Radical curative activity in sporozoite-induced Plasmodium cynomolgi infected Rhesus monkeys (Macaca mulatta) after 3.5 mg/kg/day (x1) oral dose; assay type: functional; how it was run: as §1
Mus musculus [27] = assay: Number of animals found toxic out of five mice (Mus musculus) infected with Plasmodium berghei at 640 mg/kg(X 1) subcutaneous administration
Plasmodium cynomolgi [28] = assay: Radical curative activity in sporozoite-induced Plasmodium cynomolgi infected Rhesus monkeys (Macaca mulatta) on 1.75 mg/kg/day oral dose after 1 day; assay type: functional; how it was run: as §1
Mus musculus [29] = assay: Suppressive antimalarial activity against Plasmodium berghei in Rane mice (Mus musculus) test (five mice (Mus musculus))80 mg/kg (X 1); assay type: functional; how it was run: as §2
Plasmodium cynomolgi [30] = assay: Radical curative activity in sporozoite-induced Plasmodium cynomolgi infected Rhesus monkeys (Macaca mulatta) on 14 mg/kg/day peroral dose after 1 day; assay type: functional; details: route oral; how it was run: as §1
Plasmodium cynomolgi [31] = assay: Radical curative activity in sporozoite-induced Plasmodium cynomolgi infected Rhesus monkeys (Macaca mulatta) on 7 mg/kg/day peroral dose after 1 day; assay type: functional; details: route oral; how it was run: as §1
Mus musculus [32] = assay: Suppressive antimalarial activity against Plasmodium berghei in Rane mice (Mus musculus) test (five mice (Mus musculus)) 40 mg/kg (X 1); assay type: functional; how it was run: as §2
Mus musculus [33] = assay: Suppressive antimalarial activity against Plasmodium berghei in Rane mice (Mus musculus) test (five mice (Mus musculus)) 20 mg/kg (X 1); assay type: functional; how it was run: as §2
Mus musculus [34] = assay: Number of animals found toxic out of five mice (Mus musculus) infected with Plasmodium berghei at 320 mg/kg(X 1) subcutaneous administration
Mus musculus [35] = assay: Suppressive antimalarial activity against Plasmodium berghei in Rane mice (Mus musculus) test (five mice (Mus musculus)) 10 mg/kg(X 1); assay type: functional; how it was run: as §2
Mus musculus [36] = assay: Suppressive antimalarial activity against Plasmodium berghei in Rane mice (Mus musculus) test (five mice (Mus musculus)) at a dose of 5 mg/kg(X 1); assay type: functional; how it was run: as §2
Mus musculus [37] = assay: Number of animals found toxic out of five mice (Mus musculus) infected with Plasmodium berghei at 640 mg/kg(X 1) subcutaneous administration; remark: listed apart in the source
Mus musculus [38] = assay: Suppressive antimalarial activity against Plasmodium berghei in Rane mice (Mus musculus) test (five mice (Mus musculus)) at a dose of 5 mg/kg(X 1)A-active; assay type: functional; how it was run: as §2
Mus musculus [39] = assay: Number of animals found toxic out of five mice (Mus musculus) infected with Plasmodium berghei at 320 mg/kg(X 1)subcutaneous administration
Plasmodium cynomolgi [40] = assay: Cures in sporozoite-induced Plasmodium cynomolgi infected Rhesus monkeys (Macaca mulatta) on 1.3 mg/kg/day peroral dose after 7 days, n=6; assay type: functional; details: route oral
Mus musculus [41] = assay: Number of animals found toxic out of five mice (Mus musculus) infected with Plasmodium berghei at 160 mg/kg(X 1)subcutaneous administration

## COc1cc(NC(C)CCCN)c2ncccc2c1 (stereo not given)
[1]
  Molar primaquine Index: 1

## COc1cc(NC(C)CCCN)c2nccc(C)c2c1Oc1ccc(Cl)c(Cl)c1.O=P(O)(O)O (stereo not given)
Mus musculus [2]
  Cures: 4
Mus musculus [3]
  Cures: 5
[1]
  Molar primaquine Index: 1.3
Plasmodium cynomolgi [4]
  Cures: 3
Mus musculus [5]
  Cures: 5
Plasmodium cynomolgi [6]
  Cures: 1
Mus musculus [7]
  Cures: 5
Plasmodium cynomolgi [8]
  Cures: 0
Mus musculus [9]
  Cures: 5
Mus musculus [10]
  Cures: 5
Mus musculus [11]
  Cures: 5
Mus musculus [12]
  Cures: 5

## COc1cc(NC(C)CCCN)c2nccc(C)c2c1Oc1cccc(C(F)(F)F)c1.O=C(O)CCC(=O)O (stereo not given)
Plasmodium cynomolgi [13]
  Cures: 2
Mus musculus [3]
  Cures: 5
Plasmodium cynomolgi [14]
  Cures: 1
[1]
  Molar primaquine Index: 4.8
Mus musculus [15]
  MST: 6.9
Plasmodium cynomolgi [16]
  Suppressive failures: 3
Plasmodium cynomolgi [17]
  Relapses: 1
Plasmodium cynomolgi [18]
  Cures: 2
Plasmodium cynomolgi [19]
  Cures: 0
Mus musculus [5]
  Cures: 5
Plasmodium cynomolgi [6]
  Cures: 2
Mus musculus [7]
  Cures: 5
Mus musculus [20]
  Cures: 4
Mus musculus [9]
  Cures: 5
Plasmodium cynomolgi [21]
  Suppressive failures: 4
Plasmodium cynomolgi [22]
  Relapses: 4
Plasmodium cynomolgi [23]
  Suppressive failures: 1
Mus musculus [10]
  Cures: 5
Mus musculus [11]
  Cures: 2
Mus musculus [12]
  Cures: 1
Plasmodium cynomolgi [24]
  Cures: 1

## COc1cc(NC(C)CCCN)c2ncccc2c1 (stereo not given) [PRIMAQUINE]
Mus musculus [25]
  MST: 7
Plasmodium cynomolgi [26]
  Cures: 2
Mus musculus [27]
  Cures: 5
Plasmodium cynomolgi [28]
  Cures: 2
Mus musculus [29]
  MST: 6.4
Plasmodium cynomolgi [30]
  Cures: 2
Plasmodium cynomolgi [31]
  Cures: 1
Mus musculus [32]
  MST: 4.2
Mus musculus [33]
  MST: 2.2
Mus musculus [34]
  Toxic animals (out of 5): 5

## COc1ccc(Oc2c(OC)cc(NC(C)CCCN)c3nccc(C)c23)cc1.O=P(O)(O)O (stereo not given)
Mus musculus [3]
  Cures: 5
[1]
  Molar primaquine Index: 4.3
Plasmodium cynomolgi [4]
  Cures: 3
Plasmodium cynomolgi [19]
  Cures: 0
Mus musculus [5]
  Cures: 5
Plasmodium cynomolgi [6]
  Cures: 2
Mus musculus [7]
  Cures: 5
Mus musculus [35]
  MST: 5.9
Mus musculus [9]
  Cures: 1
Mus musculus [34]
  Cures: 0
Mus musculus [10]
  Cures: 5
Mus musculus [12]
  Cures: 2
Mus musculus [36]
  MST: 5.5

## COc1cc(NC(C)CCCN)c2nccc(C)c2c1Oc1ccc(F)cc1.O=P(O)(O)O (stereo not given)
Mus musculus [3]
  Cures: 5
[1]
  Molar primaquine Index: 4.2
Plasmodium cynomolgi [4]
  Cures: 3
Mus musculus [37]
  Cures: 2
Mus musculus [38]
  MST: 7
Mus musculus [5]
  Cures: 5
Mus musculus [39]
  Cures: 1
Plasmodium cynomolgi [6]
  Cures: 2
Mus musculus [7]
  Cures: 5
Plasmodium cynomolgi [8]
  Cures: 0
Mus musculus [9]
  Cures: 4
Mus musculus [10]
  Cures: 4
Mus musculus [11]
  Cures: 3
Mus musculus [12]
  Cures: 3

## COc1cc(NC(C)CCCN)c2ncccc2c1.O=P(O)(O)O.O=P(O)(O)O (stereo not given) [PRIMAQUINE PHOSPHATE]
Mus musculus [25]
  MST: 10.8
Mus musculus [27]
  Cures: 5
Plasmodium cynomolgi [40]
  Cures: 6
Mus musculus [29]
  MST: 9.4
Plasmodium cynomolgi [18]
  Cures: 1
Mus musculus [41]
  Cures: 2
Mus musculus [32]
  MST: 5
Plasmodium cynomolgi [6]
  Cures: 0
Mus musculus [33]
  MST: 4
Mus musculus [34]
  Toxic animals (out of 5): 5

## COc1cc(NC(C)CCCN)c2nccc(C)c2c1Oc1ccc(Cl)cc1Cl.O=P(O)(O)O (stereo not given)
Mus musculus [3]
  Cures: 5
[1]
  Molar primaquine Index: 1.3
Plasmodium cynomolgi [4]
  Cures: 3
Mus musculus [27]
  Cures: 2
Mus musculus [5]
  Cures: 5
Plasmodium cynomolgi [6]
  Cures: 1
Mus musculus [7]
  Cures: 5
Plasmodium cynomolgi [8]
  Cures: 0
Mus musculus [9]
  Cures: 5
Mus musculus [34]
  Toxic animals (out of 5): 1
Mus musculus [10]
  Cures: 4
Mus musculus [11]
  Cures: 1
Mus musculus [12]
  Cures: 3
Mus musculus [36]
  MST: 5
